# According to ChEMBL document CHEMBL1649090, “Discovery of (7R)-14-cyclohexyl-7-{[2-(dimethylamino)ethyl](methyl) amino}-7,8-dihydro-6H-indolo[1,2-e][1,5]benzoxazocine-11-carboxylic acid (MK-3281), a potent and orally bioavailable finger-loop inhibitor of the hepatitis C virus NS5B polymerase” (J Med Chem, 2011):
# pEC50, pIC50: −log10 of the molar value. Active and inactive are the calls of the source. The rule behind the calls is not given here.
# Legend:
# [1] = Intrinsic clearance in human liver microsomes assessed per mg of protein presence of UDPGA; type: ADME, Microsome
# Hepatitis C virus [2] = assay: Inhibition of HCV1b NS5B delta21 polymerase after 1 hr; type: single protein, Hepatitis C virus subtype 1b
# Summary of the method: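 Enzyme inhibition IC50 measured on genotype 1b HCV NS5B polymerase truncated by 21 C-terminal residues (ΔC21).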
# [3] = Plasma protein binding in rat; type: ADME, cell-free; details: read-out: PPB (converted)
# [4] = Volume of distribution at steady state in Sprague-Dawley rat at 3 mg/kg, iv and 3 mg/kg, po; type: ADME, organism-based; details: in vivo, read-out: Vdss
# Summary of the method: (§1)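 Single iv and single oral doses, given as the bis-HCl salt, in rat, dog and rhesus, n = 3 per species (dog oral n = 2). The iv vehicle was DMSO/PEG400/water 20%/60%/20%. Oral vehicle was PEG400 for rat and dog and PEG400/water 70%/30% for rhesus. Values are mean ± SD.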
# Hepatitis C virus [5] = assay: Antiviral activity against HCV1a; type: functional, organism-based, Hepacivirus hominis; details: subtype 1a
# Hepatitis C virus [6] = assay: Antiviral activity against HCV1b infected in human Huh-7 cells assessed as inhibition of viral RNA replication after 96 hrs by ELISA assay in presence of 10% fetal calf serum; type: functional, organism-based, Hepacivirus hominis; details: genotype 1b, Huh-7, 96 h
# Hepatitis C virus [7] = assay: Antiviral activity against HCV2a; type: functional, organism-based, Hepacivirus hominis; details: genotype 2a
# [8] = Terminal half life in dog at 1 mg/kg, iv and 2 mg/kg, po; type: ADME, organism-based, Canis lupus familiaris; details: in vivo; summary of the method: as §1
# [9] = target: T1, DNA polymerase alpha catalytic subunit (Homo sapiens) (UniProt P09884); assay: Inhibition of human DNA polymerase alpha up to 50 uM
# T1 sequence (whole entry): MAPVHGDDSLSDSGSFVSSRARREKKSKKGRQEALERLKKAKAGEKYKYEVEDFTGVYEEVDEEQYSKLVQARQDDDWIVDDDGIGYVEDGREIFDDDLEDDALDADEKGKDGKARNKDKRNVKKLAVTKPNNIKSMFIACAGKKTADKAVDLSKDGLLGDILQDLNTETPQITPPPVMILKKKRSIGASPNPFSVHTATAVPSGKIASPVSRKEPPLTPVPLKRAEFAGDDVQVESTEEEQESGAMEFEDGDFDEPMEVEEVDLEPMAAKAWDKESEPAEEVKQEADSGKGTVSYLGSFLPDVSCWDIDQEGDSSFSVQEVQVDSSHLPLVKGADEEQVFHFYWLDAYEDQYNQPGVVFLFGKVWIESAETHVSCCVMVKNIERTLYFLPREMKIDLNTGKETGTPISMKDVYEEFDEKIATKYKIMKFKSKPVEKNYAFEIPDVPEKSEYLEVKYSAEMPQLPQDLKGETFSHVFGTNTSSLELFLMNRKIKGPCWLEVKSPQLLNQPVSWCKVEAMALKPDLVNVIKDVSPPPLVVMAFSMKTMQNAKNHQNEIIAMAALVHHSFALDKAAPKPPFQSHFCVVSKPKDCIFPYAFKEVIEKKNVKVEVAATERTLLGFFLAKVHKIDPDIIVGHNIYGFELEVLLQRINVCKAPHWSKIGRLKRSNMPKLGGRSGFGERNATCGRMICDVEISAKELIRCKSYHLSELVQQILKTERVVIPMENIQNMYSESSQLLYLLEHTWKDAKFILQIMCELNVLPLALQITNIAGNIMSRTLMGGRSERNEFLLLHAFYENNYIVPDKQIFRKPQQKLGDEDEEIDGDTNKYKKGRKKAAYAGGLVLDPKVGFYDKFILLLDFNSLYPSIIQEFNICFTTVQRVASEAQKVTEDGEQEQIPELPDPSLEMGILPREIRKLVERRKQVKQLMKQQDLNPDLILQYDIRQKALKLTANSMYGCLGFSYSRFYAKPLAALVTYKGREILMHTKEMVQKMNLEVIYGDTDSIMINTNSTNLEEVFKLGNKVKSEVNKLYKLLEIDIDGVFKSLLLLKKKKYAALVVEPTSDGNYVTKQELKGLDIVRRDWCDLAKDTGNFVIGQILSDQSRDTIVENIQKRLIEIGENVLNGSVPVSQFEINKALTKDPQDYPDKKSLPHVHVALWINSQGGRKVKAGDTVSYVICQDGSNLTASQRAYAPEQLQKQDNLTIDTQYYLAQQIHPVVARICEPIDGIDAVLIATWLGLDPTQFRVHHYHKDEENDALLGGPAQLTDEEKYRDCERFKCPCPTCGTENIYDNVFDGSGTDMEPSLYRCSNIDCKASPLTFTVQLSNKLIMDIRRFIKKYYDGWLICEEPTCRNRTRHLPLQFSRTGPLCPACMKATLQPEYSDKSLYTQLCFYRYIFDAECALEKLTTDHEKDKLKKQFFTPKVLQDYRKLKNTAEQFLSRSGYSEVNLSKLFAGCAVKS
# [10] = Volume of distribution at steady state in dog at 1 mg/kg, iv and 2 mg/kg, po; type: ADME, organism-based, Canis lupus familiaris; details: in vivo, read-out: Vdss; summary of the method: as §1
# [11] = Plasma concentration in HCV1b infected humanized uPA+/+-SCID mouse at 10 mg/kg, ip bid for 4 days measured 12 hrs after last post dose; type: ADME, organism-based; parameters: dose 10 mg/kg, route intraperitoneal
# Summary of the method: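 Three humanized uPA+/+-SCID mice infected with genotype 1b HCV received 10 or 50 mg/kg ip twice daily for 4 days, in PEG400/water 30%/70%. Trough plasma concentration was taken 12 h after the last dose.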
# Cytochrome P450 3A4 = Cytochrome P450 3A4 (Homo sapiens, UniProt P08684); assay: Inhibition of CYP3A4 up to 50 uM; type: ADME
# Chain of Cytochrome P450 3A4 (P08684 whole entry): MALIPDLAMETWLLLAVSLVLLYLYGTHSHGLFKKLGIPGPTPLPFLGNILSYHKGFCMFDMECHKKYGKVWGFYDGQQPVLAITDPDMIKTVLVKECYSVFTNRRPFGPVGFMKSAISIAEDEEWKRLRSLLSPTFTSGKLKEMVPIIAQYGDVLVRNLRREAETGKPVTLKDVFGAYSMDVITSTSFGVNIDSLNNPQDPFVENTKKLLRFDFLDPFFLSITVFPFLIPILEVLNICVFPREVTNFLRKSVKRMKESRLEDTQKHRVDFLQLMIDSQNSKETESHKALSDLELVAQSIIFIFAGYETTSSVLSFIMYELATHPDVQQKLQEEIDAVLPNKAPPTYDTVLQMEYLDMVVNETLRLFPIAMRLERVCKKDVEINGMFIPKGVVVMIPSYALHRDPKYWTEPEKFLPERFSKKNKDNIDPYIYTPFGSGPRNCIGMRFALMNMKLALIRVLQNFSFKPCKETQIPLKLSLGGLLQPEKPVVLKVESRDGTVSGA
# [12] = Terminal half life in Sprague-Dawley rat at 3 mg/kg, iv and 3 mg/kg, po; type: ADME, organism-based; details: in vivo
# Summary of the method: (§2)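 Single-dose PK of the bis-HCl salt, n = 3 per species (dog po n = 2). Intravenous doses: rat 3, dog 1, rhesus 2 mg/kg, in DMSO/PEG400/water 20%/60%/20%. Oral doses: rat 3, dog 2, rhesus 4 mg/kg, in PEG400 for rat and dog and PEG400/water 70%/30% for rhesus.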
# [13] = Oral bioavailability in dog at 2 mg/kg, po; type: ADME, organism-based, Canis lupus familiaris; details: in vivo; summary of the method: as §2
# Mus musculus [14] = assay: Toxicity in SCID mouse assessed as change in organ weight at 50 mg/kg, ip bid for 5 days; type: organism-based; parameters: dose 50 mg/kg, route intraperitoneal; details: in vivo, 120 h
# Summary of the method: (§3)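 Non-infected SCID mice (n = 3) received 50 mg/kg by intraperitoneal injection twice daily for five consecutive days, as a tolerability run before the infected-mouse study. Body and organ weights were checked for gross changes. Plasma compound levels were measured 12 h after the last dose.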
# Homo sapiens = species: Homo sapiens; assay: Inhibition of human DNA polymerase gamma up to 50 uM
# Mus musculus [15] = assay: Toxicity in SCID mouse assessed as change in body weight at 50 mg/kg, ip bid for 5 days; type: organism-based; parameters: dose 50 mg/kg, route intraperitoneal; details: in vivo, 120 h; summary of the method: as §3
# Hepatitis C virus [16] = assay: Antiviral activity against HCV3a; type: functional, organism-based, Hepacivirus hominis; details: genotype 3a
# [17] = Drug level in Sprague-Dawley rat liver at 3 mg/kg, po after 6 hrs; type: ADME, organism-based; parameters: dose 3 mg/kg, route oral; details: read-out: Drug uptake
# Summary of the method: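 Sprague-Dawley rats (n = 3) received the compound as its TFA salt in DMSO/PEG400/water 20%/60%/20%, as a single iv dose of 3 mg/kg or a single oral dose of 3 mg/kg. Liver tissue and plasma concentrations were measured 6 h after the oral dose.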
# [18] = Cmax in dog at 1 mg/kg, iv and 2 mg/kg, po; type: ADME, organism-based, Canis lupus familiaris; details: in vivo; summary of the method: as §2
# [19] = AUC in dog at 2 mg/kg, po; type: ADME, organism-based, Canis lupus familiaris; parameters: dose 2 mg/kg, route oral; details: plasma; summary of the method: as §2
smiles,measurement,setting,value
CN(C)CCN(C)[C@H]1COc2ccccc2-c2c(C3CCCCC3)c3ccc(C(=O)O)cc3n2C1 [MK-3281],microsomal CLint,[1],< 4 µL/min/mg
same,pIC50,Hepatitis C virus [2],8.22
same,fraction unbound,[3],0.03
same,Vd,[4],3.7 L/kg
same,pEC50,Hepatitis C virus [5],7.55
same,pEC50,Hepatitis C virus [6],7.42
same,pEC50,Hepatitis C virus [7],5.70
same,half-life,[8],6.1 h
same,inhibition,[9],inactive
same,Vd,[10],2.6 L/kg
same,concentration at 12 h,[11],670 nM
same,inhibition (INH),Cytochrome P450 3A4,Not Active
same,half-life,[12],3.4 h
same,bioavailability,[13],78%
same,Activity,Mus musculus [14],Non-toxic
same,inhibition,Homo sapiens,inactive
same,Activity,Mus musculus [15],Non-toxic
same,pEC50,Hepatitis C virus [16],7.43
same,concentration at 6 h,[17],420 nM
same,Cmax,[18],1000 nM
same,AUC,[19],8.6 µM·h
